# Experimental data: ChEMBL document CHEMBL4376891, “Benzenesulfonamide Derivatives as Calcium/Calmodulin-Dependent Protein Kinase Inhibitors and Antiviral Agents against Dengue and Zika Virus Infections” (J Med Chem, 2020)
# Active and inactive are the calls of the source. The calls are words filed in the database; no cut-off is given here.
# Assays:
# dengue virus type 2 [1] = test: Antiviral activity against Dengue virus 2 infected in human BE(2)-C cells assessed as reduction in NS3 protein expression at 3.125 to 6.25 uM treated during 0 to 3 hrs post infection by Western blot analysis; assay type: functional, organism-based
# In short: (§1)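 Time-of-addition design: BE(2)C cells were infected with DENV-2 or ZIKV at MOI 1. Compound at 3.125 or 6.25 μM was present either during adsorption (0–3 hpi) or afterward (3–24 hpi). Viral protein was immunoblotted against actin, with the ratio as % of the solvent control.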
# Influenza A virus = test: Antiviral activity of Influenza A virus (H1N1) infected in human HMC3 cells assessed as reduction in nucleoprotein protein expression at 0.781 to 12.5 uM incubated for 24 hrs by immunofluorescence microscopy; assay type: functional, organism-based
# Zika virus [2] = test: Antiviral activity against Zika virus infected in human BE(2)-C cells assessed as NS3 protein expression at 3.125 uM treated during 0 to 3 hrs post infection by Western blot analysis (reference value: 100%); assay type: functional; in short: as §1
# dengue virus type 2 [3] = test: Antiviral activity against eGFP-fused Dengue virus 2 infected in human BE(2)-C cells assessed as viral infection level by measuring intensity of eGFP emission from infected cells at 1.56 uM incubated for 24 hrs relative to control; assay type: functional
# In short: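 BE(2)C cells, in RPMI 1640 with 10% FBS, were infected with DENV-2-eGFP reporter virus (MOI 1) for 24 h with or without compound, using DMSO as solvent control. Cells were fixed in 4% paraformaldehyde and stained with Hoechst, then imaged by high-content analysis. eGFP intensity per cell number is given as % of solvent control. Values are means of 3 experiments.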
# BE(2)-C = test: Cytotoxicity against human BE(2)-C cells assessed as reduction in cell proliferation up to 12.5 uM incubated overnight by XTT assay relative to control; assay type: cell-based
# In short: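 BE(2)C cells (RPMI 1640, 10% FBS) exposed overnight to compound at concentrations up to 12.5 μM; XTT (proliferation) or LDH release (cytotoxicity) read by absorbance at 490 nm. Values normalized to solvent control (%), mean ± SD of 3 independent experiments.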
# dengue virus type 2 [4] = test: Antiviral activity against Dengue virus 2 infected in human BE(2)-C cells assessed as NS3 protein expression at 0.78 uM incubated for 48 hrs by Western blot analysis (reference value: 100%); assay type: functional
# In short: (§2)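 BE(2)C neuroblastoma cells in RPMI 1640 with 10% FBS were infected with DENV-2 PL046 at MOI 0.1 for 48 h, without or with compound at increasing concentrations. NS3 was immunoblotted with actin as loading control. The NS3:actin densitometry ratio was expressed as % of the DMSO control. Mean ± SD of 3 independent experiments.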
# dengue virus type 2 [5] = test: Antiviral activity against Dengue virus 2 infected in human BE(2)-C cells assessed as NS3 protein expression at 3.125 uM incubated for 48 hrs by Western blot analysis (reference value: 100%); assay type: functional; in short: as §2
# dengue virus type 2 [6] = test: Antiviral activity against Dengue virus 2 infected in human HMC3 cells assessed as reduction in NS3 protein expression at 1.56 to 12.5 uM incubated for 24 hrs by immunofluorescence microscopy; assay type: functional, organism-based
# dengue virus type 2 [7] = test: Antiviral activity against Dengue virus 2 infected in human HMC3 cells assessed as reduction in viral progeny production at 1.56 to 12.5 uM incubated for 48 hrs by Virus titer assay; assay type: functional, organism-based
# In short: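 Human microglial HMC3 cells in MEM with 10% FBS were infected with DENV-2 PL046 at MOI 0.1 for 48 h in the presence of noncytotoxic compound concentrations. Progeny virus was titrated by plaque assay on BHK-21 cells, expressed as log PFU/mL.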
# dengue virus type 2 [8] = test: Antiviral activity against Dengue virus 2 infected in human BE(2)-C cells assessed as reduction in viral entry at 3.125 to 6.25 uM incubated for 90 mins by plaque-forming assay relative to control; assay type: functional; set-up: scale not given: the % may be the effect or the level left
# In short: (§3)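 Virus entry: BE(2)C cells were incubated with DENV-2 or ZIKV for 90 min at 4 °C and washed cold. Cells were then treated with 3.125 or 6.25 μM compound at 37 °C for 1 h. Non-internalized virus was inactivated with 0.1 M glycine, pH 3, for 5 min. Cells were lysed by needle passage, and internalized virus was titrated by plaque assay. Mean ± SD, n = 3.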
# Zika virus [9] = test: Antiviral activity against Zika virus infected in human BE(2)-C cells assessed as reduction in viral entry at 3.125 to 6.25 uM incubated for 90 mins by plaque-forming assay relative to control; assay type: functional; set-up: scale not given: the % may be the effect or the level left; in short: as §3
# dengue virus type 2 [10] = test: Antiviral activity against Dengue virus 2 infected in human BE(2)-C cells transfected with shLacZ assessed as NS3 protein expression at 6.25 uM incubated for 48 hrs by Western blot analysis (reference value: 100%); assay type: functional
# Zika virus [11] = test: Antiviral activity against Zika virus infected in Stat1-/- mouse assessed as improvement in overall mouse survival at 4 to 8 mg/kg, po dosed 8 hrs after infection and ending at day 6 after infection (8 hrs delay) relative to control; assay type: functional, organism-based
# In short: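 Stat1-/- mice, 6 weeks old, infected sc in the footpad with 5x10⁴ PFU of ZIKV PRVABC59. Oral dosing at 4 or 8 mg/kg/day, or PBS, started 8 h post-infection and ran daily up to day 6; n = 5. Survival was monitored for 12 d, with T50 by log-rank test.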
# dengue virus type 2 [12] = test: Antiviral activity against DENV-2 NGC-N infected in Stat1-/- mouse assessed as improvement in mouse survival by measuring median survival time at 4 to 8 mg/kg, po dosed 8 hrs after infection and ending at day 6 after infection (8 hrs delay) (reference value: 8 days); assay type: functional
# dengue virus type 2 [13] = test: Antiviral activity against DENV-2 NGC-N infected in Stat1-/- mouse assessed as improvement in mouse survival by measuring median survival time at 4 mg/kg, po dosed 8 hrs after infection and ending at day 6 after infection (8 hrs delay) (reference value: 10 days); assay type: functional
# dengue virus type 2 [14] = test: Antiviral activity against DENV-2 NGC-N infected in Stat1-/- mouse assessed as improvement in overall mouse survival at 4 mg/kg, po dosed 8 hrs after infection and ending at day 6 after infection (8 hrs delay) relative to control; assay type: functional
# dengue virus type 2 [15] = test: Antiviral activity against Dengue virus 2 infected in human BE(2)-C cells assessed as NS3 protein expression at 6.25 uM treated during 0 to 3 hrs post infection by Western blot analysis (reference value: 100%); assay type: functional; in short: as §1
# dengue virus type 2 [16] = test: Antiviral activity against fluorescently labeled Dengue virus 2 infected in human BE(2)-C cells at 3.125 uM by confocal microscopy; assay type: functional, organism-based
# In short: (§4)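 DENV-2 or ZIKV was concentrated and labeled with atto-647N dye. BE(2)C cells were pretreated with solvent or 3.125 µM, then incubated at 37 °C with labeled DENV-2 for 30 min or ZIKV for 60 min. Cells were fixed in 4% paraformaldehyde, membranes stained with WGA-488, and intracellular virus signal imaged by confocal microscopy.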
# Zika virus [17] = test: Antiviral activity against fluorescently labeled Zika virus infected in human BE(2)-C cells at 3.125 uM by confocal microscopy; assay type: functional, organism-based; in short: as §4
# Zika virus [18] = test: Antiviral activity against Zika virus infected in human BE(2)-C cells transfected with shLacZ assessed as NS3 protein expression at 6.25 uM incubated for 48 hrs by Western blot analysis (reference value: 100%); assay type: functional
# dengue virus type 2 [19] = conditions: 3.125 to 6.25 uM
compound,measurement,setting,value
COc1ccc(S(=O)(=O)N(CCCC(=O)C2CCCCCC2)c2ccccc2)cc1,Activity,dengue virus type 2 [1],Dose-dependent effect
same,Activity,Influenza A virus,Active
same,Activity,Zika virus [2],60.1%
same,Activity,dengue virus type 2 [3],31.8%
same,Activity,BE(2)-C,Non-Toxic
same,Activity,dengue virus type 2 [4],85.4%
same,Activity,dengue virus type 2 [5],54.5%
same,Activity,dengue virus type 2 [6],Active
same,Activity,dengue virus type 2 [7],Active
same,Activity,dengue virus type 2 [8],<=70%
same,Activity,Zika virus [9],80%
same,Activity,dengue virus type 2 [10],34.6%
same,Activity,Zika virus [11],inactive
same,MST,dengue virus type 2 [12],10 days
same,MST,dengue virus type 2 [13],22 days
same,Activity,dengue virus type 2 [14],40%
same,Activity,dengue virus type 2 [15],27.3%
same,Activity,dengue virus type 2 [16],Active
same,Activity,Zika virus [17],Active
same,Activity,Zika virus [18],25.9%
same,inhibition,dengue virus type 2 [19],inactive
